The results in this text go back to ChEMBL document CHEMBL3232963, “Discovery of a potent and selective α3β4 nicotinic acetylcholine receptor antagonist from an α-conotoxin synthetic combinatorial library” (J Med Chem, 2014).

The term inhibition denotes the share of the control response that was lost under treatment.

Each structure is given as a SMILES string. Numbered stars: 1 amine (or outer) side, 2 acyl side, 3 side chain; on linkers, the order of the positions; unused ones are H or OH. Bridge positions count the residues as written; N and C are the ends. Square brackets hold non-standard residues; d marks the D form. Peptide text beside a SMILES is read from it. X1 = O=C([C@H](CC1C=Nc2ccccc21)N[*:1])[*:2]; Nle = CCCC[C@H](N)C(=O)O; Nva = CCC[C@H](N)C(=O)O; Abu = CC[C@H](N)C(=O)O

The assay concerns the target Neuronal acetylcholine receptor; alpha3/beta4 (Rattus norvegicus) (UniProt P04757+P12392). Kind of assay: Antagonist activity at rat alpha3beta4 nAChR expressed in HEK293 cells assessed as inhibition of epibatadine-induced effect at 10 uM after 30 mins by fluorescent membrane potential assay relative to mecamylamine. It counts as cell-based. The gist of the method: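 Rat α3β4 nAChR stably expressed in HEK293 cells; crude, SPE-desalted individual peptides tested at 10 μM in HBSS with membrane potential blue dye, 30 min at 37 °C. Fluorescence change read after epibatidine (0.1 μM). Percent inhibition set against 10 μM mecamylamine taken as 100%.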
With `CCC[C@@H]1NC(=O)[C@H](CC)NC(=O)[C@H](Cc2ccccc2)NC(=O)[C@@H]2CSSC[C@H](NC(=O)CN)C(=O)N[C@@H](CSSC[C@@H](C(=O)O)NC(=O)[C@@H]3CCCN3C1=O)C(=O)N[C@@H](CO)C(=O)N[C@@H](Cc1cnc[nH]1)C(=O)N1CCC[C@H]1C(=O)N1CCC[C@H]1C(=O)N2` (H-GCCSHPPCF[Abu][Nva]PC-OH; disulfide 2-8, 3-13), the inhibition was found to be 36%.

For the molecule `CCC[C@@H]1NC(=O)[C@H](Cc2c[nH]c3ccccc23)NC(=O)[C@H](Cc2ccccc2)NC(=O)[C@@H]2CSSC[C@H](NC(=O)CN)C(=O)N[C@@H](CSSC[C@@H](C(=O)O)NC(=O)[C@@H]3CCCN3C1=O)C(=O)N[C@@H](CO)C(=O)N[C@@H](Cc1cnc[nH]1)C(=O)N1CCC[C@H]1C(=O)N[C@@H](CC)C(=O)N2` (H-GCCSHP[Abu]CFW[Nva]PC-OH; disulfide 2-8, 3-13), the inhibition came out at 36.2%.

As for `CCC[C@@H]1NC(=O)[C@H](Cc2c[nH]c3ccccc23)NC(=O)[C@H](Cc2ccccc2)NC(=O)[C@@H]2CSSC[C@H](NC(=O)CN)C(=O)N[C@@H](CSSC[C@@H](C(=O)O)NC(=O)[C@H](Cc3ccc(O)cc3)NC1=O)C(=O)N[C@@H](CO)C(=O)N[C@@H](Cc1cnc[nH]1)C(=O)N1CCC[C@H]1C(=O)N[C@@H](CC)C(=O)N2` (H-GCCSHP[Abu]CFW[Nva]YC-OH; disulfide 2-8, 3-13), the inhibition amounted to 72.1%.

As to `CCCC[C@@H]1NC(=O)[C@H](CC)NC(=O)[C@H](Cc2ccccc2)NC(=O)[C@@H]2CSSC[C@H](NC(=O)CN)C(=O)N[C@@H](CSSC[C@@H](C(=O)O)NC(=O)[C@@H]3CCCN3C1=O)C(=O)N[C@@H](CO)C(=O)N[C@@H](Cc1cnc[nH]1)C(=O)N1CCC[C@H]1C(=O)N[C@@H](CC)C(=O)N2` (H-GCCSHP[Abu]CF[Abu][Nle]PC-OH; disulfide 2-8, 3-13), the inhibition came out at 35.5%.

As to `CCC[C@@H]1NC(=O)[C@H](CC)NC(=O)[C@H](Cc2ccccc2)NC(=O)[C@@H]2CSSC[C@H](NC(=O)CN)C(=O)N[C@@H](CSSC[C@@H](C(=O)O)NC(=O)[C@@H]3CCCN3C1=O)C(=O)N[C@@H](CO)C(=O)N[C@@H](Cc1cnc[nH]1)C(=O)N1CCC[C@H]1C(=O)N[C@@H](CC)C(=O)N2` (H-GCCSHP[Abu]CF[Abu][Nva]PC-OH; disulfide 2-8, 3-13), the inhibition turned out to be 47%.

Regarding `CCCC[C@@H]1NC(=O)[C@H](CC2C=Nc3ccccc32)NC(=O)[C@H](Cc2ccccc2)NC(=O)[C@@H]2CSSC[C@H](NC(=O)CN)C(=O)N[C@@H](CSSC[C@@H](C(=O)O)NC(=O)[C@@H]3CCCN3C1=O)C(=O)N[C@@H](CO)C(=O)N[C@@H](Cc1cnc[nH]1)C(=O)N1CCC[C@H]1C(=O)N[C@@H](CC)C(=O)N2` (some centres undefined) (H-GCCSHP[Abu]CF[X1][Nle]PC-OH; disulfide 2-8, 3-13), the inhibition was 22.3%.

In the case of `CCCC[C@@H]1NC(=O)[C@H](Cc2c[nH]c3ccccc23)NC(=O)[C@H](Cc2ccccc2)NC(=O)[C@@H]2CSSC[C@H](NC(=O)CN)C(=O)N[C@@H](CSSC[C@@H](C(=O)O)NC(=O)[C@@H]3CCCN3C1=O)C(=O)N[C@@H](CO)C(=O)N[C@@H](CCCC)C(=O)N1CCC[C@H]1C(=O)N1CCC[C@H]1C(=O)N2` (H-GCCS[Nle]PPCFW[Nle]PC-OH; disulfide 2-8, 3-13), the inhibition turned out to be 14.2%.

As to `CCCC[C@@H]1NC(=O)[C@H](Cc2c[nH]c3ccccc23)NC(=O)[C@H](Cc2ccccc2)NC(=O)[C@@H]2CSSC[C@H](NC(=O)CN)C(=O)N[C@@H](CSSC[C@@H](C(=O)O)NC(=O)[C@H](Cc3ccc(O)cc3)NC1=O)C(=O)N[C@@H](CO)C(=O)N[C@@H](CCCC)C(=O)N1CCC[C@H]1C(=O)N1CCC[C@H]1C(=O)N2` (H-GCCS[Nle]PPCFW[Nle]YC-OH; disulfide 2-8, 3-13), the inhibition came out at 60.2%.

As for `CCCC[C@@H]1NC(=O)[C@H](CO)NC(=O)[C@@H]2CSSC[C@@H](C(=O)O)NC(=O)[C@@H]3CCCN3C(=O)[C@H](CCC)NC(=O)[C@H](Cc3c[nH]c4ccccc34)NC(=O)[C@H](Cc3ccccc3)NC(=O)[C@H](CSSC[C@H](NC(=O)CN)C(=O)N2)NC(=O)[C@@H]2CCCN2C(=O)[C@@H]2CCCN2C1=O` (H-GCCS[Nle]PPCFW[Nva]PC-OH; disulfide 2-8, 3-13), the inhibition stood at 37.1%.
